Assay results collected from several papers.
Lines come from different studies, so protocols differ.
Target: STE20/SPS1-related proline-alanine-rich protein kinase (STK39, Homo sapiens, UniProt Q9UEW8)

O=C(c1ccc(Nc2ncc(Cl)c(-c3cc4ccccc4s3)n2)cc1)N1CCC(N2CCCC2)CC1
remaining binding (binding, competition with immobilised ligand; 1 µM): 36%

CCCOc1ccc([C@@H]2[C@@H](C(=O)O)[C@H](c3ccc4c(c3)OCO4)CN2CC(=O)Nc2c(CC)cccc2CC)cc1
remaining binding (cell-free assay, competition with immobilised ligand; 1 µM): 78%

N[C@@H]1CCN(c2nccc(-c3cnn4ncccc34)n2)C1
remaining binding (binding; 1 µM): 100%

Cc1cc(NC(=O)c2cccc(S(F)(F)(F)(F)F)c2)cc(-n2ccn3nc(-c4cccnc4)cc23)c1
remaining binding (cell-free assay, competition with immobilised ligand; 1 µM): 100%

C[C@@H](c1ccc(-n2cnc3c(N)ncnc32)cc1)N1CCc2nn(C)c(Cc3ccccc3)c2C1=O
remaining binding (binding, competition with immobilised ligand; 0.1 µM): 84%

c1cncc(-c2cccc(Nc3nccc(NC4CCCCC4)n3)c2)c1
remaining binding (binding, competition with immobilised ligand; 10 µM): 97%

O=C(NCC1CCOCC1)c1n[nH]cc1NC(=O)c1c(F)cccc1F
remaining binding (binding, competition with immobilised ligand; 1 µM): 96%

CN(c1nccc(-c2cnn3ncccc23)n1)C1CC1
remaining binding (binding; 1 µM): 100%

O=C(NCCCN1CCOCC1)c1ccc(Nc2ncc(Cl)c(-c3ccc(Cl)s3)n2)cc1
remaining binding (binding, competition with immobilised ligand; 1 µM): 54%

CN(CCCC(F)(F)F)c1nccc(-c2cnn3ncccc23)n1
remaining binding (binding; 1 µM): 82%

N#CC1(c2ccccn2)CCN(Cc2cc(C(=O)N3CCCC3)c(=O)n3ccccc23)CC1
remaining binding (cell-free assay, competition with immobilised ligand; 1 µM): 75%

O=C(NCCCN1CCOCC1)c1ccc(Nc2nccc(-c3cc4ccccc4s3)n2)cc1
remaining binding (binding, competition with immobilised ligand; 1 µM): 73%

COc1ncc2cc3ccccc3nc2c1C#N
remaining binding (cell-free assay, competition with immobilised ligand; 5 µM): 100%

Cn1nc(C(F)(F)F)cc1-c1cnc(N2CCc3cc(S(=O)(=O)Nc4c(F)cc(Cl)cc4F)cc(N4CCCC4=O)c32)nc1
remaining binding (cell-free assay, competition with immobilised ligand; 1 µM): 91%

CN(C)c1nccc(-c2cnc3ncccn23)n1
remaining binding (binding; 1 µM): 51%

FC(F)(F)Oc1cccc(-c2cnc3ccc(-c4ccncc4)nn23)c1
remaining binding (binding, competition with immobilised ligand; 5 µM): 83%

FC(F)(F)c1ccc2c(c1)nc(-c1cccnc1)n2C1CC1
remaining binding (cell-free assay, competition with immobilised ligand; 1 µM): 100%

CN(C)c1ncc(F)c(-c2cnn3ncccc23)n1
remaining binding (binding; 1 µM): 74%

O=C(NCc1ncc(C(F)(F)F)cc1Cl)c1ccc2c(c1)C1(CCS(=O)(=O)CC1)[C@H](C1CC1)N2S(=O)(=O)c1ccc(F)cc1
remaining binding (cell-free assay, competition with immobilised ligand; 1 µM): 84%

C[C@@H]1CCN(c2nccc(-c3cnn4ncccc34)n2)C1
remaining binding (binding; 1 µM): 59%

COc1cnc(Nc2cccc(S(N)(=O)=O)c2)nc1N1CCN(c2ccccc2)C(=O)C1
remaining binding (binding, competition with immobilised ligand; 1 µM): 99%
